We go through ten compounds from ChEMBL document CHEMBL1123521, “Isozyme-specific enzyme inhibitors. 10. Adenosine 5'-triphosphate derivatives as substrates or inhibitors of methionine adenosyltransferases of rat normal and hepatoma tissues” (J Med Chem, 1986).

SMILES strings stand for the structures.

The target in experiment [1] is T1, S-adenosylmethionine synthetase (MAT 1 and MAT 2) (Rattus norvegicus, UniProt P13444+P18298). The experiment can be described thus: […] rat Methionine adenosyltransferase was reported. In kind it is protein assay. The essentials: (§1)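 MAT-T partly purified from rat Novikoff hepatoma cells grown intraperitoneally in rats: cytosol extract, DEAE-cellulose, stored at -20 °C, diluted 10-fold for use. Assay run in duplicate, 37 °C for 30 min, in 150 mM KCl–15 mM MgCl2–5 mM DTT–50 mM Tris-HCl pH 8.2 with 60 μM [14C]methionine. Inhibitors given as 1:1 Mg complexes at two levels of 1-5 × Ki, with six to eight Mg-ATP levels (0.5-4.0 × KM).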

The target in experiment [2] is T1, S-adenosylmethionine synthetase (MAT 1 and MAT 2). The experiment can be described thus: Competitive inhibition of rat methionine adenosyltransferase, activity expressed as Ki. Type of experiment: protein assay. The gist of the method:
as §1

The target in experiment [3] is T2, S-adenosylmethionine synthase isoform type-2 (Rattus norvegicus, UniProt P18298). The experiment can be described thus: Inhibitory constant against rat kidney Methionine adenosyltransferase II, activity expressed as Ki. The gist of the method:
(§2)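 MAT-II from rat kidney extract, taken through DEAE chromatography and diluted 10-fold daily. Duplicate 30-min incubations at 37 °C in 150 mM KCl–15 mM MgCl2–5 mM DTT–50 mM Tris-HCl pH 8.2 with 60 μM [14C]methionine. Mg-complexed inhibitor used at two levels (1-5 × Ki) against six to eight Mg-ATP levels (0.5-4.0 × KM). Product counted on phosphocellulose disks.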

Experiment [4] deals with T2, S-adenosylmethionine synthase isoform type-2. The experiment in a line: Inhibitory constant against rat kidney Methionine adenosyltransferase II. The essentials:
as §2

Experiment [5] has as its target T3, S-adenosylmethionine synthase isoform type-1 (Rattus norvegicus, UniProt P13444). The experiment can be described thus: Inhibitory constant against rat liver Methionine adenosyltransferase I, activity expressed as Ki. The essentials:
(§3)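 Rat liver MAT-I, prepared free of MAT-II and MAT-III and diluted 5-fold. Duplicate assays at 37 °C, 30 min, in 150 mM KCl–7.5 mM MgSO4–2 mM DTT–50 mM HEPES pH 7.5 with 380 μM [14C]methionine. Two inhibitor levels (1:1 Mg complexes, 1-5 × Ki) run against six to eight Mg-ATP levels spanning 0.5-4.0 × KM. Ki taken from kinetic plots.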

Experiment [6] addresses T1, S-adenosylmethionine synthetase (MAT 1 and MAT 2). The experiment in a line: Inhibitory constant against rat methionine adenosyltransferase was reported. In kind it is protein assay. The essentials:
as §1

Experiment [7] has as its target T3, S-adenosylmethionine synthase isoform type-1. The experiment in a line: Inhibitory constant against rat liver Methionine adenosyltransferase I. The essentials: as §3

T2 sequence (P18298 whole entry, canonical isoform): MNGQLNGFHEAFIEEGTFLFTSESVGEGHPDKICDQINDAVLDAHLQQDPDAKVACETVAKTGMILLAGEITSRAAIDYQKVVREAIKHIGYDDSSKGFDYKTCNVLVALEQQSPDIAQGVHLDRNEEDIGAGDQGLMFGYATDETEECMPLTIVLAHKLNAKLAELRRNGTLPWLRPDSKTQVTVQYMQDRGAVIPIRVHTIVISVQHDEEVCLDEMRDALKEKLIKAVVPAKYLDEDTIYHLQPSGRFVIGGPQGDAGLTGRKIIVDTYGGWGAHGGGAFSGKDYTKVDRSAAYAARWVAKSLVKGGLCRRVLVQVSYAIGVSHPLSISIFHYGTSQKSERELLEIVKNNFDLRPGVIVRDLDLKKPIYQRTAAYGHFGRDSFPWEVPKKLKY
T3 sequence (P13444 whole entry, canonical isoform): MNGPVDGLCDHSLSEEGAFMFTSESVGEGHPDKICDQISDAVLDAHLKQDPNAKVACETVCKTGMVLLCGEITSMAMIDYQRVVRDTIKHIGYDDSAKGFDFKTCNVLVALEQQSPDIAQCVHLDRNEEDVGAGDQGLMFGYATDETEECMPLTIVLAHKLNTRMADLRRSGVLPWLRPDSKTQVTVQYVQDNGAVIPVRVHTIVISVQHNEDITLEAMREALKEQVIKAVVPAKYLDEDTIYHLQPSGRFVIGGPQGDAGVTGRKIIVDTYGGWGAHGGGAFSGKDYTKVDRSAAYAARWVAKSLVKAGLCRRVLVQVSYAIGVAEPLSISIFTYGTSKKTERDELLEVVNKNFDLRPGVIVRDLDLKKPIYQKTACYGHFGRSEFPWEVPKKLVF

As to `CSc1nc2c(N)ncnc2n1[C@@H]1O[C@H](COP(=O)(O)OP(=O)(O)OP(=O)(O)O)[C@@H](O)[C@H]1O`, the inhibition constant (Ki) in experiment [1] came to 530 µM.
Turning to `CCCC(OP(=O)(O)OP(=O)(O)OP(=O)(O)O)[C@H]1O[C@@H](n2cnc3c(N)ncnc32)[C@H](O)[C@@H]1O` (stereo not given in full), the Ki in experiment [2] came out at 37 µM; in experiment [3], 48 µM.
Take `Nc1ncnc2c1ncn2[C@@H]1O[C@H](COP(=O)(O)CP(=O)(O)OP(=O)(O)O)[C@@H](O)[C@H]1O` [DIPHOSPHOMETHYLPHOSPHONIC ACID ADENOSYL ESTER]: the Ki in experiment [4] was found to be 300 µM; in experiment [1], 340 µM.
The like results for `CSc1nc(N)c2ncn([C@@H]3O[C@H](COP(=O)(O)OP(=O)(O)OP(=O)(O)O)[C@@H](O)[C@H]3O)c2n1` were, in that order, 600 µM and 110 µM.
In the same order, the values of `Nc1ncnc2c1ncn2[C@@H]1O[C@H](COP(=O)(O)OP(=O)(O)NP(=O)(O)O)[C@@H](O)[C@H]1O` are 5.5 µM and 4 µM.
As for `CO[C@@H]1[C@H](O)[C@@H](COP(=O)(O)OP(=O)(O)OP(=O)(O)O)O[C@H]1n1cnc2c(N)ncnc21`, the inhibition constant Ki in experiment [2] stood at 170 µM; in experiment [3], 140 µM.
On to `CC(OP(=O)(O)OP(=O)(O)OP(=O)(O)O)[C@H]1O[C@@H](n2cnc3c(N)ncnc32)[C@H](O)[C@@H]1O` (stereo not given in full), for which the Ki in experiment [5] turned out to be 9 µM; in experiment [2] it was 80 µM; in experiment [3] it was 190 µM.
For the compound `CCCCNc1ncnc2c1ncn2C1O[C@H](COP(=O)(O)OP(=O)(O)OP(=O)(O)O)[C@@H](O)[C@H]1O` (stereo not given in full), the values for the Ki in experiment [4] and in experiment [6] were 530 µM and 210 µM, respectively.
Consider `Nc1ncnc2c1nc(SCCC(N)C(=O)O)n2C1O[C@H](COP(=O)(O)OP(=O)(O)OP(=O)(O)O)[C@@H](O)[C@H]1O` (stereo not given in full), for which the Ki amounted to 3300 µM in experiment [7] and 520 µM in experiment [4].
Turning to `CO[C@H]1[C@@H](O)[C@H](n2cnc3c(N)ncnc32)O[C@@H]1COP(=O)(O)OP(=O)(O)OP(=O)(O)O`, the Ki in experiment [2] amounted to 180 µM; in experiment [3], 170 µM.
